Data as given in ChEMBL document CHEMBL1121577, “Glycerides as prodrugs. 3. Synthesis and antiinflammatory activity of [1-(p-chlorobenzoyl)-5-methoxy-2-methylindole-3-acetyl]glycerides (indomethacin glycerides)” (J Med Chem, 1980).
The source made the active and inactive calls. The rule behind the calls is not given here.

Assays:
[1] = test system: Rattus norvegicus; experiment: Dose that inhibits paw swelling by 25% compared with control in carrgeenin rat paw edema assay; assay type: functional
How it was run: (§1)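 Rats given glycerides or indomethacin orally 2 h before subplantar injection of 0.1 mL 1.5% carrageenin solution.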

[2] = test system: Rattus norvegicus; experiment: Gain in the body weight of rat was measured at 3.3 micro mol/kg/day. (+ means significant body weight); assay type: functional, organism-based
How it was run: (§2)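 Adjuvant arthritis in rats: mycobacterial adjuvant injected subcutaneously into the tail; on day 14 animals with definite disease were selected and dosed daily on days 14-25. Hind paw swelling and severity scores (four paws scored) were expressed as % change vs diseased controls. Body weight gain was assessed over days 1-25; + marks significant gain.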

[3] = test system: Rattus norvegicus; experiment: inhibition of swelling in rat paw edema was measured at a dose of 0.8 micro mol/kg/day for days 14-25; assay type: functional; how it was run: as §2
[4] = test system: Rattus norvegicus; experiment: Percent changes of hind paw edema and severity scores compared to control animals at 1.6 micro mol/kg/day; assay type: functional; how it was run: as §2
[5] = test system: Rattus norvegicus; experiment: inhibition of swelling in rat adjuvant-induced arthritis was measured at a dose of 3.3 micro mol/kg/day for days 14-25
[6] = test system: Rattus norvegicus; experiment: Percent changes of hind paw edema and severity scores compared to control animals at 0.8 micro mol/kg/day; assay type: functional; how it was run: as §2
[7] = test system: Rattus norvegicus; experiment: Percent changes of hind paw edema and severity scores compared to control animals at 3.3 micro mol/kg/day; assay type: functional; how it was run: as §2
[8] = test system: Rattus norvegicus; experiment: inhibition of swelling in rat paw edema was measured at a dose of 1.6 micro mol/kg/day for days 14-25; assay type: functional; how it was run: as §2
[9] = test system: Rattus norvegicus; experiment: inhibition of swelling in rat paw edema was measured at a dose of 14.0 micro mol/kg/day for days 14-25; assay type: functional; how it was run: as §2
[10] = test system: Rattus norvegicus; experiment: Gain in the body weight of rat was measured at 14.0 micro mol/kg/day. (+ means significant body weight); assay type: functional, organism-based; how it was run: as §2
[11] = test system: Rattus norvegicus; experiment: Percent changes of hind paw edema and severity scores compared to control animals at 14.0 micro mol/kg/day; assay type: functional; how it was run: as §2
[12] = test system: Rattus norvegicus; experiment: Dose that inhibits paw swelling by 25% compared with control in carrgeenin rat paw edema assay; i = inactive at 18 umol/kg; assay type: functional, organism-based; how it was run: as §1
[13] = species on record: Rattus norvegicus; experiment: compound was measured as dose which produces lesions in the treated animals.; assay type: functional
How it was run: (§3)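 Stomachs of rats from the oral carrageenin paw edema study (dosed 2 h before carrageenin) examined for gastric lesions by the Brodie and Hansen method. UD50 is the dose producing lesions in 50% of treated animals.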

[14] = Ratio of UD50 to that of ED25; assay type: ADME; settings: read-out: Therapeutic ratio
How it was run: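 Therapeutic index calculated as UD50 (dose causing gastric lesions in 50% of rats) divided by ED25 (dose inhibiting carrageenin paw edema by 25%), both from the same oral rat study.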

[15] = test system: Rattus norvegicus; experiment: Percent changes of hind paw edema and severity scores compared to control animals at 5.6 micro mol/kg/day; assay type: functional; how it was run: as §2
[16] = test system: Rattus norvegicus; experiment: Gain in the body weight of rat was measured at 11.0 micro mol/kg/day. (+ means significant body weight); assay type: functional, organism-based; how it was run: as §2
[17] = test system: Rattus norvegicus; experiment: Percent changes of hind paw edema and severity scores compared to control animals at 11.0 micro mol/kg/day; assay type: functional; how it was run: as §2
[18] = test system: Rattus norvegicus; experiment: inhibition of swelling in rat paw edema was measured at a dose of 5.6 micro mol/kg/day for days 14-25; assay type: functional; how it was run: as §2
[19] = test system: Rattus norvegicus; experiment: inhibition of swelling in rat paw edema was measured at a dose of 2.8 micro mol/kg/day for days 14-25; assay type: functional; how it was run: as §2
[20] = species on record: Rattus norvegicus; experiment: Dose which produced lesions in 50% of the treated animals; assay type: functional; how it was run: as §3
[21] = test system: Rattus norvegicus; experiment: Gain in the body weight of rat was measured at 5.6 micro mol/kg/day. (+ means significant body weight); assay type: functional, organism-based; how it was run: as §2
[22] = test system: Rattus norvegicus; experiment: Percent changes of hind paw edema and severity scores compared to control animals at 1.4 micro mol/kg/day; assay type: functional; how it was run: as §2
[23] = test system: Rattus norvegicus; experiment: Percent changes of hind paw edema and severity scores compared to control animals at 2.8 micro mol/kg/day; assay type: functional; how it was run: as §2
[24] = Ratio of UD50 to that of ED25; settings: read-out: Therapeutic ratio
[25] = test system: Rattus norvegicus; experiment: inhibition of swelling in rat paw edema was measured at a dose of 1.4 micro mol/kg/day for days 14-25; assay type: functional
How it was run: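 Rat adjuvant arthritis: adjuvant injected subcutaneously into the tail; after 14 days, only rats with definite disease were treated, with daily doses on days 14-25. Hind paw swelling was expressed as percent change versus diseased controls. Severity was scored on four paws, and body weight gain was followed over days 1-25.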

[26] = test system: Rattus norvegicus; experiment: inhibition of swelling in rat paw edema was measured at a dose of 11.0 micro mol/kg/day for days 14-25; assay type: functional; how it was run: as §2
[27] = test system: Rattus norvegicus; experiment: Dose that inhibits paw swelling by 25% compared with control in carrgeenin rat paw edema assay; i = inactive at 26 uM/Kg; assay type: functional, organism-based; how it was run: as §1
[28] = test system: Rattus norvegicus; experiment: Percent changes of hind paw edema and severity scores compared to control animals at 7.0 micro mol/kg/day; assay type: functional; how it was run: as §2
[29] = test system: Rattus norvegicus; experiment: inhibition of swelling in rat paw edema was measured at a dose of 7.0 micro mol/kg/day for days 14-25; assay type: functional; how it was run: as §2
[30] = test system: Rattus norvegicus; experiment: Gain in the body weight of rat was measured at 7.0 micro mol/kg/day. (+ means significant body weight); assay type: functional, organism-based; how it was run: as §2
[31] = test system: Rattus norvegicus; experiment: inhibition of swelling in rat paw edema was measured at a dose of 0.7 micro mol/kg/day for days 14-25; assay type: functional; how it was run: as §2
[32] = test system: Rattus norvegicus; experiment: Percent changes of hind paw edema and severity scores compared to control animals at 0.7 micro mol/kg/day; assay type: functional; how it was run: as §2
[33] = test system: Rattus norvegicus; experiment: Gain in the body weight of rat was measured at 2.8 micro mol/kg/day. (+ means significant body weight); assay type: functional, organism-based; how it was run: as §2

CCCCCCCC(=O)OCC(COC(=O)CCCCCCC)OC(=O)Cc1c(C)n(C(=O)c2ccc(Cl)cc2)c2ccc(OC)cc12
ED25 [1]: 12 µM/kg

CCCCCCCCCC(=O)OCC(COC(=O)CCCCCCCCC)OC(=O)Cc1c(C)n(C(=O)c2ccc(Cl)cc2)c2ccc(OC)cc12
ED25 [1]: 18 µM/kg

COc1ccc2c(c1)c(CC(=O)OCC(O)CO)c(C)n2C(=O)c1ccc(Cl)cc1 (centres undefined)
Change [2]: significant body weight | Inhibition [3]: 57% | Change [4]: 42% | Inhibition [5]: 73% | ED25 [1]: 5 µM/kg | Change [6]: 31% | Change [7]: 55% | Inhibition [8]: 67% | Inhibition [9]: 76% | Change [10]: significant body weight | Change [11]: 53%

COc1ccc2c(c1)c(CC(=O)OC(CO)CO)c(C)n2C(=O)c1ccc(Cl)cc1
ED25 [1]: 21 µM/kg

CCCCCCCCCCCCCCCC(=O)OCC(COC(=O)CCCCCCCCCCCCCCC)OC(=O)Cc1c(C)n(C(=O)c2ccc(Cl)cc2)c2ccc(OC)cc12
ED25 [1]: 23 µM/kg

COc1ccc2c(c1)c(CC(=O)OCC(COC(=O)Cc1c(C)n(C(=O)c3ccc(Cl)cc3)c3ccc(OC)cc13)OC(=O)Cc1c(C)n(C(=O)c3ccc(Cl)cc3)c3ccc(OC)cc13)c(C)n2C(=O)c1ccc(Cl)cc1
ED25 [12]: inactive

COc1ccc2c(c1)c(CC(=O)OC(COC(C)=O)COC(C)=O)c(C)n2C(=O)c1ccc(Cl)cc1
Change [2]: significant body weight | UD50 [13]: 67 µM/kg | Inhibition [3]: 43% | Change [4]: 28% | Inhibition [5]: 72% | selectivity ratio [14]: 5 | ED25 [1]: 14 µM/kg | Change [6]: 25% | Change [7]: 55% | Inhibition [8]: 50% | Inhibition [9]: 79% | Change [10]: significant body weight | Change [11]: 60%

CCCCCCCCCCCCCCCCCCCC(=O)OCC(COC(=O)CCCCCCCCCCCCCCCCCCC)OC(=O)Cc1c(C)n(C(=O)c2ccc(Cl)cc2)c2ccc(OC)cc12
ED25 [1]: 38 µM/kg

CCCCCCCCCCCC(=O)OCC(COC(=O)CCCCCCCCCCC)OC(=O)Cc1c(C)n(C(=O)c2ccc(Cl)cc2)c2ccc(OC)cc12
Change [15]: 53% | Change [16]: significant body weight | Change [17]: 74% | Inhibition [18]: 63% | Inhibition [19]: 70% | UD50 [20]: 78 µM/kg | ED25 [1]: 13 µM/kg | Change [21]: significant body weight | Change [22]: 30% | Change [23]: 41% | selectivity ratio [24]: 6 | Inhibition [25]: 30% | Inhibition [26]: 73%

CCCC(=O)OCC(COC(=O)CCC)OC(=O)Cc1c(C)n(C(=O)c2ccc(Cl)cc2)c2ccc(OC)cc12
ED25 [1]: 22 µM/kg

COc1ccc2c(c1)c(CC(=O)OCC(O)COC(=O)Cc1c(C)n(C(=O)c3ccc(Cl)cc3)c3ccc(OC)cc13)c(C)n2C(=O)c1ccc(Cl)cc1
ED25 [27]: inactive

COc1ccc2c(c1)c(CC(=O)OCC(CO)OC(=O)Cc1c(C)n(C(=O)c3ccc(Cl)cc3)c3ccc(OC)cc13)c(C)n2C(=O)c1ccc(Cl)cc1 (centres undefined)
ED25 [1]: 31 µM/kg

COc1ccc2c(c1)c(CC(=O)O)c(C)n2C(=O)c1ccc(Cl)cc1 [INDOMETHACIN]
Change [28]: 74% | Inhibition [29]: 75% | Inhibition [19]: 76% | Change [30]: Active | Inhibition [31]: 37% | UD50 [20]: 10 µM/kg | ED25 [1]: 5 µM/kg | Change [32]: 25% | Change [33]: Active | Change [22]: 33% | Change [23]: 56% | selectivity ratio [24]: 2 | Inhibition [25]: 57%
